Key:
[1] = molecular target: Small conductance calcium-activated potassium channel protein 3 (Rattus norvegicus, UniProt P70605); assay: Inhibition of KCa2.3 in Sprague-Dawley rat superior cervical ganglion neurons assessed as inhibition of afterhyperpolarization by electrophysiological assay
Procedure, shortened: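 Afterhyperpolarization (AHP) recorded from rat sympathetic ganglion neurons. The reported value is the concentration giving a 50% reduction in AHP amplitude.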

[2] = molecular target: Small conductance calcium-activated potassium channel protein 3 (Rattus norvegicus) (UniProt P70605); assay: Inhibition of KCa2.3 in Sprague-Dawley rat superior cervical ganglion neurons assessed as inhibition of afterhyperpolarization by electrophysiological assay relative to UCL1848
Procedure, shortened: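 AHP recorded from rat sympathetic ganglion neurons. The equi-effective molar ratio is the test-compound concentration giving 50% AHP inhibition divided by the UCL 1848 concentration giving 50% inhibition, both measured in the same experiment. Each compound was tested on 3–5 neurons.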
Target sequence in this assay (P70605 whole entry): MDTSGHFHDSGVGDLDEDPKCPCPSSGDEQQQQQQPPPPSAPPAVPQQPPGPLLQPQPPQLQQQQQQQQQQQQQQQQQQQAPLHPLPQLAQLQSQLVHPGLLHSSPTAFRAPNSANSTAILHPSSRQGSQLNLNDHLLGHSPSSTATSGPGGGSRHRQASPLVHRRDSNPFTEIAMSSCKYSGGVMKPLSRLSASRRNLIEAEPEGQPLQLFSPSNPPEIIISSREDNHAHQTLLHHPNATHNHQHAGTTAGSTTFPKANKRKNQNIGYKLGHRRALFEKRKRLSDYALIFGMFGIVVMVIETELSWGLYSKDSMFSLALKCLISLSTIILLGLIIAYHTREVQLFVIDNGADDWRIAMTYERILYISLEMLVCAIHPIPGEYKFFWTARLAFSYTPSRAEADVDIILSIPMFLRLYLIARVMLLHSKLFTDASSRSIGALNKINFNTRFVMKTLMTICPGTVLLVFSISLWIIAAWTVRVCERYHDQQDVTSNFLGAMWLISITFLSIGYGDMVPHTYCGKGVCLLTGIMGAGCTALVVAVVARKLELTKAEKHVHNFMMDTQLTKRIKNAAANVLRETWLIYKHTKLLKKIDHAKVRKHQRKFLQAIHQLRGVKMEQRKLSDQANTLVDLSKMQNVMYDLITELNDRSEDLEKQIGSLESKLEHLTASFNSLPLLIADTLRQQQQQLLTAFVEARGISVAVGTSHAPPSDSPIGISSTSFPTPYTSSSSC

[3] = molecular target: Small conductance calcium-activated potassium channel protein 3 (Rattus norvegicus) (UniProt P70605); assay: Inhibition of KCa2.3 in rat superior cervical ganglion neurons
Target sequence in this assay (P70605 whole entry, looked up): as the sequence (P70605 whole entry) above

[4] = molecular target: Small conductance calcium-activated potassium channel protein 3 (Rattus norvegicus) (UniProt P70605); assay: Inhibition of KCa2.3 in Sprague-Dawley rat superior cervical ganglion neurons assessed as inhibition of afterhyperpolarization by electrophysiological assay relative to dequalinium
Procedure, shortened: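 AHP recorded from rat sympathetic ganglion neurons. The equi-effective molar ratio is the concentration giving 50% AHP inhibition relative to that of dequalinium, used as the comparator instead of UCL 1848.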
Target sequence in this assay (P70605 whole entry): as above

Sequence of Small conductance calcium-activated potassium channel protein 3 (P70605 whole entry): as above

Row | IC50 [1] | EMR [2] | IC50 [3] | EMR [4] | SMILES
1 | 3.9 nM | 1.8 | – | – | Oc1ccc2c(c1)c1cc[n+]2CCCCC[n+]2ccc(c3cc(O)ccc32)NCCCCCN1
2 | 348 nM | 136 | – | – | Oc1c2cc(I)cc1CNc1cc[n+](c3ccccc13)CCCCC[n+]1ccc(c3ccccc31)NC2
3 | 5.1 nM | 2.6 | – | – | O=[N+]([O-])c1ccc2c(c1)c1cc[n+]2Cc2cccc(c2)C[n+]2ccc(c3cc([N+](=O)[O-])ccc32)NCc2ccc(cc2)CN1
4 | 37 nM | 11 | – | – | c1ccc2c(c1)c1cc[n+]2CCSCC[n+]2ccc(c3ccccc32)NCCOCCN1
5 | 123 nM | 25 | – | – | c1ccc(CN2CCCCCN(Cc3ccccc3)c3cc[n+](c4ccccc34)CCCCC[n+]3ccc2c2ccccc23)cc1
6 | 17 nM | 6.9 | – | – | Fc1ccc2c(c1)c1cc[n+]2Cc2cccc(c2)C[n+]2ccc(c3cc(F)ccc32)NCc2ccc(cc2)CN1
7 | 17 nM | 5.1 | – | – | c1ccc2c(c1)c1cc[n+]2CCOCC[n+]2ccc(c3ccccc32)NCCOCCN1
8 | 5.2 nM | 2.3 | – | – | CC1CCNc2cc[n+](c3ccccc23)CCC(C)CC[n+]2ccc(c3ccccc32)NCC1 (configuration not stated)
9 | 76 nM | 31 | – | – | FC(F)(F)c1ccc2c3cc[n+](c2c1)Cc1cccc(c1)C[n+]1ccc(c2ccc(C(F)(F)F)cc21)NCc1ccc(cc1)CN3
10 | 9.8 nM | 4.1 | – | – | COc1ccc2c3cc[n+](c2c1)Cc1cccc(c1)C[n+]1ccc(c2ccc(OC)cc21)NCc1ccc(cc1)CN3
11 | 4.1 nM | 1.2 | – | – | c1ccc2c(c1)c1cc[n+]2CCSCC[n+]2ccc(c3ccccc32)NCCCCCN1
12 | 42 nM | 19 | – | – | C1=C\C[n+]2ccc(c3ccccc32)NCCCCCNc2cc[n+](c3ccccc23)C/1
13 | 15 nM | 7.4 | – | – | COc1ccc2c(c1)c1cc[n+]2Cc2cccc(c2)C[n+]2ccc(c3cc(OC)ccc32)NCc2ccc(cc2)CN1
14 | 42 nM | 12 | – | – | c1ccc2c(c1)c1cc[n+]2CCSCC[n+]2ccc(c3ccccc32)NCCSCCN1
15 | 12 nM | 3.6 | – | – | O=C1CCNc2cc[n+](c3ccccc23)CCCCC[n+]2ccc(c3ccccc32)NCC1
16 | 58 nM | 17 | – | – | c1ccc2c(c1)c1cc[n+]2CCOCC[n+]2ccc(c3ccccc32)NCCSCCN1
17 | 214 nM | 60 | – | – | c1ccc2c(c1)c1cc[n+]2CCCCC[n+]2ccc(c3ccccc32)NCCC2(CCN1)OCCO2
18 | 14 nM | 5.6 | – | – | C1#CCNc2cc[n+](c3ccccc23)CCCCC[n+]2ccc(c3ccccc32)NC1
19 | 21 nM | 8.6 | – | – | Clc1cc(Cl)c2c3cc[n+](c2c1)CCCCC[n+]1ccc(c2c(Cl)cc(Cl)cc21)NCCCCCN3

Row | IC50 [1] | EMR [2] | IC50 [3] | EMR [4] | SMILES
20 | 4.8 nM | 1.4 | – | – | c1ccc2c(c1)c1cc[n+]2CCOCC[n+]2ccc(c3ccccc32)NCCCCCN1
21 | 97 nM | 38 | – | – | COc1c2cccc1CNc1cc[n+](c3ccccc13)CCCCC[n+]1ccc(c3ccccc31)NC2
22 | 3 nM | 1.1 | – | – | COc1ccc2c3cc[n+](c2c1)CCCCC[n+]1ccc(c2ccc(OC)cc21)NCCCCCN3
23 | 4.1 nM | 2.1 | – | – | Fc1ccc2c(c1)c1cc[n+]2CCCCC[n+]2ccc(c3cc(F)ccc32)NCCCCCN1
24 | 300 nM | 83 | – | – | c1ccc2c(c1)c1cc[n+]2CCC2(CC[n+]3ccc(c4ccccc43)NCCC3(CCN1)OCCO3)OCCO2
25 | 6.8 nM | 3.1 | – | – | COc1ccc2c(c1)c1cc[n+]2CCCCC[n+]2ccc(c3cc(OC)ccc32)NCCCCCN1
26 | 124 nM | 25 | – | – | c1ccc2c(c1)c1cc[n+]2CCCCC[n+]2ccc(c3ccccc32)SCCCCCS1
27 | 3.7 nM | 1.7 | – | – | Nc1ccc2c(c1)c1cc[n+]2Cc2cccc(c2)C[n+]2ccc(c3cc(N)ccc32)NCc2ccc(cc2)CN1
28 | 21 nM | 8 | – | – | Clc1ccc2c(c1)c1cc[n+]2Cc2cccc(c2)C[n+]2ccc(c3cc(Cl)ccc32)NCc2ccc(cc2)CN1
29 | 4.4 nM | 1.8 | – | – | c1ccc2c(c1)c1cc[n+]2Cc2ccc(cc2)C[n+]2ccc(c3ccccc32)NCCCCCN1
30 | 17 nM | 5 | – | – | c1ccc2c(c1)c1cc[n+]2CCCCC[n+]2ccc(c3ccccc32)NCCOCCN1
31 | 114 nM | 54 | – | – | c1ccc2c(c1)c1cc[n+]2CCCCC[n+]2ccc(c3ccccc32)NCC2CCC(CC2)CN1
32 | 19 nM | 7.3 | – | – | Clc1ccc2c3cc[n+](c2c1)Cc1cccc(c1)C[n+]1ccc(c2ccc(Cl)cc21)NCc1ccc(cc1)CN3
33 | 4.1 nM | 2.1 | – | – | O=[N+]([O-])c1ccc2c(c1)c1cc[n+]2CCCCC[n+]2ccc(c3cc([N+](=O)[O-])ccc32)NCCCCCN1
34 | 18 nM | 5.3 | – | – | c1ccc2c(c1)c1cc[n+]2CCCCC[n+]2ccc(c3ccccc32)NCCSCCN1
35 | 1.7 nM | 0.81 | – | – | c1cc2cc(c1)C[n+]1ccc(c3ccccc31)NCC1CCC(CC1)CNc1cc[n+](c3ccccc13)C2
36 | 3.8 nM | 2 | – | – | Cc1ccc2c(c1)c1cc[n+]2CCCCC[n+]2ccc(c3cc(C)ccc32)NCCCCCN1
37 | 8.1 nM | 1.6 | – | – | FC(F)(F)c1ccc2c3cc[n+](c2c1)CCCCC[n+]1ccc(c2ccc(C(F)(F)F)cc21)NCCCCCN3
38 | – | 12 | – | – | c1cc2cc(c1)CNc1cc[n+](c3ccccc13)CCCCC[n+]1ccc(c3ccccc31)NC2 [listing 1 of 3 here]

Row | IC50 [1] | EMR [2] | IC50 [3] | EMR [4] | SMILES
39 | 4 nM | 1.1 | – | – | FC(F)(F)c1ccc2c(c1)c1cc[n+]2CCCCC[n+]2ccc(c3cc(C(F)(F)F)ccc32)NCCCCCN1
40 | 13 nM | 6.1 | – | – | C1=C\CNc2cc[n+](c3ccccc23)CCCCC[n+]2ccc(c3ccccc32)NC/1
41 | 2.3 nM | 1.04 | – | – | Nc1ccc2c(c1)c1cc[n+]2CCCCC[n+]2ccc(c3cc(N)ccc32)NCCCCCN1
42 | 27 nM | 11 | – | – | FC(F)(F)c1ccc2c(c1)c1cc[n+]2Cc2cccc(c2)C[n+]2ccc(c3cc(C(F)(F)F)ccc32)NCc2ccc(cc2)CN1
43 | 33 nM | – | – | – | c1cc2cc(c1)CNc1cc[n+](c3ccccc13)CCCCC[n+]1ccc(c3ccccc31)NC2 [listing 2 of 3 here]
44 | 15 nM | 5.9 | – | – | FC(F)(F)Oc1ccc2c(c1)c1cc[n+]2Cc2cccc(c2)C[n+]2ccc(c3cc(OC(F)(F)F)ccc32)NCc2ccc(cc2)CN1
45 | 19 nM | 7.6 | – | – | Cc1ccc2c(c1)c1cc[n+]2Cc2cccc(c2)C[n+]2ccc(c3cc(C)ccc32)NCc2ccc(cc2)CN1
46 | 24 nM | 10 | – | – | Clc1cc(Cl)c2c3cc[n+](c2c1)Cc1cccc(c1)C[n+]1ccc(c2c(Cl)cc(Cl)cc21)NCc1ccc(cc1)CN3
47 | 33 nM | 13.5 | – | – | FC1(F)CNc2cc[n+](c3ccccc23)CCCCC[n+]2ccc(c3ccccc32)NCC(F)(F)C1(F)F
48 | 394 nM | 153 | – | – | Oc1c2cccc1CNc1cc[n+](c3ccccc13)CCCCC[n+]1ccc(c3ccccc31)NC2
49 | – | – | 60 nM | – | c1ccc2c(c1)c1cc[n+]2CCCCC[n+]2ccc(c3ccccc32)NCc2ccc(cc2)CN1
50 | 3 nM | 1.1 | – | – | Clc1ccc2c(c1)c1cc[n+]2CCCCC[n+]2ccc(c3cc(Cl)ccc32)NCCCCCN1
51 | 5.9 nM | 2.6 | – | – | CC1CCNc2cc[n+](c3ccccc23)CCCCC[n+]2ccc(c3ccccc32)NCC1
52 | 124 nM | 47 | – | 0.14 | CN1CCCCCN(C)c2cc[n+](c3ccccc23)CCCCC[n+]2ccc1c1ccccc12
53 | – | – | 31 nM | – | c1cc2cc(c1)CNc1cc[n+](c3ccccc13)CCCCC[n+]1ccc(c3ccccc31)NC2 [listing 3 of 3 here]
54 | 2.6 nM | 0.53 | – | – | Clc1ccc2c3cc[n+](c2c1)CCCCC[n+]1ccc(c2ccc(Cl)cc21)NCCCCCN3
55 | 3.8 nM | 1.7 | – | – | CC1CC[n+]2ccc(c3ccccc32)NCCCCCNc2cc[n+](c3ccccc23)CC1
56 | 3.2 nM | 0.91 | – | – | OC1CCNc2cc[n+](c3ccccc23)CCCCC[n+]2ccc(c3ccccc32)NCC1

Row | SMILES | IC50 [1] | EMR [2] | IC50 [3] | EMR [4]
57 | c1cc2cc(c1)C[n+]1ccc(c3ccccc31)NCc1ccc(cc1)CNc1cc[n+](c3ccccc13)C2 | 4.1 nM | 1.44 | – | –
58 | c1ccc2c(c1)c1cc[n+]2CCCCC[n+]2ccc(c3ccccc32)NCCCCCN1 | 2.7 nM | – | – | –

Source: ChEMBL document CHEMBL2390924, “Further studies on bis-charged tetraazacyclophanes as potent inhibitors of small conductance Ca(2+)-activated K+ channels” (Eur J Med Chem, 2013)
